The source made the active and inactive calls. The rule behind the calls is not given here.
Key:
Camelpox virus [1] = assay: Antiviral activity against Camelpox virus CML14 infected in human PHK assessed as reduction in viral titer after 6 days postinfection by virus yield reduction assay; assay type: functional
[2] = Cytotoxicity against HEL299 cells after 4 days by Z1 Coulter counting analysis; assay type: cell-based, HEL 299; details: human, hel 299, 96 h
In short: (§1)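 Cell growth inhibition: HEL cells were seeded at 3.5 × 10³ per well and PHKs at 5 × 10³ per well. Serial dilutions were added in duplicate after 1 day (HEL) or 3 days (PHK). After 4 days with compound, cells were trypsinized and counted with a Coulter counter (8 μm lower limit). CC50 is the concentration reducing growth by 50%, mean ± SD of at least two experiments.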

Camelpox virus [3] = assay: Antiviral activity against Camelpox virus CML14 infected in HEL299 cells assessed as complete inhibition of viral replication at 0.4 uM after 6 days postinfection by virus yield reduction assay; assay type: functional, organism-based; details: HEL 299
[4] = Selectivity index, ratio of CC50 for HEL299 cells to EC50 for Camelpox virus CML14 infected in HEL299 cells; assay type: toxicity, cell-based, HEL 299; details: human, hel 299
Camelpox virus [5] = assay: Antiviral activity against Camelpox virus CML1 infected in human PHK assessed as complete inhibition of viral replication at 4 uM after 6 days postinfection by virus yield reduction assay; assay type: functional, organism-based
Camelpox virus [6] = assay: Antiviral activity against Camelpox virus CML14 infected in HEL299 cells assessed as reduction in viral titer after 6 days postinfection by virus yield reduction assay; assay type: functional; details: HEL 299
Camelpox virus [7] = assay: Antiviral activity against Camelpox virus CML1 infected in HEL299 cells assessed as complete inhibition of viral replication at 0.4 uM after 6 days postinfection by virus yield reduction assay; assay type: functional, organism-based; details: HEL 299
[8] = Selectivity index, ratio of CC50 for HEL299 cells to EC50 for Camelpox virus CML1 infected in HEL299 cells; assay type: toxicity, cell-based, HEL 299; details: human, hel 299
[9] = Cytotoxicity against differentiated epithelium of human PHK raft culture at 38 uM after 4 days by Z1 Coulter counting analysis; details: 96 h
Camelpox virus [10] = assay: Antiviral activity against Camelpox virus CML14 infected in human PHK assessed as complete inhibition of viral replication at 4 uM after 6 days postinfection by virus yield reduction assay; assay type: functional, organism-based
Camelpox virus [11] = assay: Antiviral activity against Camelpox virus CML1 infected in human PHK raft culture assessed as inhibition of virus-induced cytopathic effect at 9 uM after 7 days postinfection; assay type: functional, organism-based
[12] = Cytotoxicity against human PHK after 4 days by Z1 Coulter counting analysis; details: 96 h; in short: as §1
Camelpox virus [13] = assay: Antiviral activity against Camelpox virus CML1 infected in human PHK raft culture assessed as inhibition of viral replication at 38 uM after 7 days postinfection by virus yield reduction assay; assay type: functional, organism-based
Camelpox virus [14] = assay: Antiviral activity against Camelpox virus CML1 infected in human PHK assessed as reduction in viral titer after 6 days postinfection by virus yield reduction assay; assay type: functional

SMILES: CCCCCCCCCCCCCCCCOCCO[PH]1(O)CO[C@@H](Cn2c(N)ncnc2=O)CO1
- Activity (Camelpox virus [1]): Dose-dependent effect
- CC50 [2]: 79 µM
- Activity (Camelpox virus [3]): Active
- Ratio CC50/IC50 [4]: 12
- Activity (Camelpox virus [5]): Active
- Activity (Camelpox virus [6]): Dose-dependent effect
- Activity (Camelpox virus [7]): Active
- Ratio CC50/IC50 [8]: 10
- Activity [9]: Toxic
- Activity (Camelpox virus [10]): Active
- Activity (Camelpox virus [11]): inactive
- CC50 [12]: 54 µM
- Activity (Camelpox virus [13]): Active
- Activity (Camelpox virus [14]): Dose-dependent effect
